For assay [1], the target named is T1, Coagulation factor XI (Homo sapiens, UniProt P03951). Put plainly: Inhibition of human FXIa using S-2366 as chromogenic substrate preincubated with enzyme for 10 mins followed by substrate addition by spectrophotometric analysis.
Assay [2] has as its target T1, Coagulation factor XI. Put plainly: Inhibition of human FXIa using S-2366 as chromogenic substrate preincubated with enzyme for 10 mins followed by substrate addition by spectrophotometric analysis relative to control. Further details: concentration or dose not given beside the values. In a few lines:
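hFXIa (0.765 nM final) preincubated with inhibitor or reference solution for 10 min at 37 °C in pH 7.4 buffer (50 mM Tris-HCl, 150 mM NaCl, 0.1% PEG8000, 0.02% Tween80). S-2366 (345 μM final) then added, and residual activity read on a microplate reader.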

The target of assay [3] is Prothrombin (Homo sapiens) (UniProt P00734). Put plainly: Inhibition of human thrombin at 500 uM by chromogenic substrate hydrolysis assay.
In assay [4] the target is T2, Coagulation factor VII (Homo sapiens) (UniProt P08709).
T2 sequence (whole entry): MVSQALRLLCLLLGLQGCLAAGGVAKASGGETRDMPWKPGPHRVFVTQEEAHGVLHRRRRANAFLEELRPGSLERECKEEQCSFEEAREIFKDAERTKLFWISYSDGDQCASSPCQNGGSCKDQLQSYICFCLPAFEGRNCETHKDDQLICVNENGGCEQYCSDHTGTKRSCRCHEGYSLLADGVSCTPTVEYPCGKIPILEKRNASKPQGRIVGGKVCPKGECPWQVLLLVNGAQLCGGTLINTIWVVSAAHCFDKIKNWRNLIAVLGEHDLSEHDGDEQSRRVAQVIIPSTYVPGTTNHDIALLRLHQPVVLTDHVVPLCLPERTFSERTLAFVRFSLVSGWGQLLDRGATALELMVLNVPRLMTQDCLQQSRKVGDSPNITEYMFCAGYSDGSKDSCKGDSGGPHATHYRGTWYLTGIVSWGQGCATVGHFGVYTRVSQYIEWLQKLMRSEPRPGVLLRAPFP
The assay is described as follows: Inhibition of FVIIa (unknown origin) at 500 uM by chromogenic substrate hydrolysis assay.

Assay [5] deals with Coagulation factor IX (Homo sapiens) (UniProt P00740). Put plainly: Inhibition of human FIXa at 500 uM by chromogenic substrate hydrolysis assay.
Chain of Coagulation factor IX (Homo sapiens) (P00740 47-191 limits assumed): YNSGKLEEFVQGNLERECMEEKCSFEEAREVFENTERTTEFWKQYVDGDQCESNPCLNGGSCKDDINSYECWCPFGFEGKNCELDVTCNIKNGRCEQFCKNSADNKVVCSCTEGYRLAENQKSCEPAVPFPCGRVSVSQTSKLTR
Chain of Coagulation factor IX (Homo sapiens) (P00740 227-461 limits assumed): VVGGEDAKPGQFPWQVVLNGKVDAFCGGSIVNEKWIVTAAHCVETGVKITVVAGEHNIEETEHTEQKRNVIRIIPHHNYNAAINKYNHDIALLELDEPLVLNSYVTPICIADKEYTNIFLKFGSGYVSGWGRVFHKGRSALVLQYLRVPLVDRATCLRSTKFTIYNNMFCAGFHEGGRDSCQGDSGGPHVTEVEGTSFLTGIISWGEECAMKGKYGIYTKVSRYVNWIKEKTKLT
Assay [6] has as its target Coagulation factor X (Homo sapiens) (UniProt P00742). Put plainly: Inhibition of human FXa using methoxycarbonyl-D-cyclohexylglycyl-Gly-Arg-p-nitroanilide as substrate at 500 uM by chromogenic substrate hydrolysis assay.
Assay [7] deals with Plasma kallikrein (Homo sapiens) (UniProt P03952). The assay is described as follows: Inhibition of Kallikrein in human plasma at 500 uM by chromogenic substrate hydrolysis assay. Format: cell-free.
Chain of Plasma kallikrein (Homo sapiens) (P03952 20-390 limits assumed): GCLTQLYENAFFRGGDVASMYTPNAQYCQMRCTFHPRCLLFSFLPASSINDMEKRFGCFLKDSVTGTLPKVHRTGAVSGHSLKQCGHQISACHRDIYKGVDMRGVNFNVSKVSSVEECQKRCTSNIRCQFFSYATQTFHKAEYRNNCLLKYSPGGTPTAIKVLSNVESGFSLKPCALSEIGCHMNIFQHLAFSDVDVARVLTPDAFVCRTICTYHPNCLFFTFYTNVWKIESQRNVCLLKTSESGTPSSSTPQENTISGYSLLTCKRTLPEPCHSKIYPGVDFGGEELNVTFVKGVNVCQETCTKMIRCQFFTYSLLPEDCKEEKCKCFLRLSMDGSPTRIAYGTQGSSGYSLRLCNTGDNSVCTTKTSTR
Chain of Plasma kallikrein (Homo sapiens) (P03952 391-638 limits assumed): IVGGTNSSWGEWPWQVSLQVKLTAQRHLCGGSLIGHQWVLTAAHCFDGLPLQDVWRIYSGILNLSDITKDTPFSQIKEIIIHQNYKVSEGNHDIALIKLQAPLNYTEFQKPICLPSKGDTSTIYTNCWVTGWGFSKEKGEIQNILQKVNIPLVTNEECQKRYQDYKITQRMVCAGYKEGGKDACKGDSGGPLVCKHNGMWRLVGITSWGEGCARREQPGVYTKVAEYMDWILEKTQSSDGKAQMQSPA
The species named for the next assay is Bos taurus. Put plainly: Inhibition of bovine trypsin using S-2222 as chromogenic substrate at 500 uM by chromogenic substrate hydrolysis assay.
For assay [8], the target named is Chymotrypsinogen A (Bos taurus) (UniProt P00766). The assay is described as follows: Inhibition of bovine alpha-chymotrypsin at 500 uM by chromogenic substrate hydrolysis assay.
For assay [9], the species on record is Homo sapiens. The assay is described as follows: Selectivity for inhibition of human FXIa over human thrombin.
The species entered for assay [10] is Homo sapiens. Put plainly: Selectivity for inhibition of human FXIa over FVIIa (unknown origin).
The species named for assay [11] is Homo sapiens. The assay is described as follows: Selectivity for inhibition of human FXIa over human FIXa.
Assay [12] is filed under the species Homo sapiens. Put plainly: Selectivity for inhibition of human FXIa over human FXa.
For assay [13], the species on record is Homo sapiens. The assay is described as follows: Selectivity for inhibition of human FXIa over Kallikrein in human plasma. The format is cell-free.
Assay [14] in a line: Selectivity for inhibition of human FXIa over bovine trypsin.
Assay [15] in a line: Selectivity for inhibition of human FXIa over bovine alpha-chymotrypsin.

Active and inactive are the calls of the source. No cut-off for these calls is given here. Bounds are passed on as bounds.

Chain of Coagulation factor X (Homo sapiens) (P00742 41-179 limits assumed): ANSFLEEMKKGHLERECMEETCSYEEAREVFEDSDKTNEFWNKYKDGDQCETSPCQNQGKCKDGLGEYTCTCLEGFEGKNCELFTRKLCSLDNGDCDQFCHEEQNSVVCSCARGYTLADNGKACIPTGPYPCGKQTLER
Chain of Coagulation factor X (Homo sapiens) (P00742 235-488 limits assumed): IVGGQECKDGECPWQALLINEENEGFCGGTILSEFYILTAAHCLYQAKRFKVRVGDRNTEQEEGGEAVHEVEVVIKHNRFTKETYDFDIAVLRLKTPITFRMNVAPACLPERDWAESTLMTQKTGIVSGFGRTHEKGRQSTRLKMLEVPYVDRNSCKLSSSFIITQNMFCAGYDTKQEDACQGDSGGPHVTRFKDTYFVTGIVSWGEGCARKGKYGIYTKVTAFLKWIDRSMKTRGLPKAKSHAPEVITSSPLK
T1 sequence (P03951 19-387 limits assumed): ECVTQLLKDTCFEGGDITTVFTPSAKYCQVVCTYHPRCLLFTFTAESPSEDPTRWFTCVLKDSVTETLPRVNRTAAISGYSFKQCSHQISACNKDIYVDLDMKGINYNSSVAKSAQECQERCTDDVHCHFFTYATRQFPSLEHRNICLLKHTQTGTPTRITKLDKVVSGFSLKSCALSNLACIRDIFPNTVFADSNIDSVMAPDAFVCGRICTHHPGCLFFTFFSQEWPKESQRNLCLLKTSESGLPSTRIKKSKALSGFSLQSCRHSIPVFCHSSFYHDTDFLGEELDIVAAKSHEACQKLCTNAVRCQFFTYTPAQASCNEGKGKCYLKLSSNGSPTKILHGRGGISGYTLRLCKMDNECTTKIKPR
T1 sequence (P03951 388-625 limits assumed): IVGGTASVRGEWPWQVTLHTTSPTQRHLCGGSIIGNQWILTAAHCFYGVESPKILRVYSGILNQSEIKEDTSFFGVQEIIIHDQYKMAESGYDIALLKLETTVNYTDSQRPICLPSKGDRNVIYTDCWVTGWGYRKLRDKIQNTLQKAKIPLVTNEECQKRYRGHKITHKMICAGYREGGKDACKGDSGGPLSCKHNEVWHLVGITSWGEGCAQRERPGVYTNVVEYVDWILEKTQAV

For orientation: IC50 means the concentration that gives 50% inhibition. A word on the inhibition: it is the drop in the measured response relative to a control, in per cent. Turning to `O=c1c2ccccc2nc(-c2ccc(OS(=O)(=O)O)cc2)n1Cc1cccc(Cn2c(-c3ccc(OS(=O)(=O)O)cc3)nc3ccccc3c2=O)c1`, on Coagulation factor XI [1], the IC50 worked out at 76 µM. Moreover, the inhibition at Coagulation factor XI [2] turned out to be 96%. The inhibition entry (in assay [3]; in assay [4]; in assay [5]; in [6]; in assay [7]; in the assay listed under Bos taurus) was “inactive” each time. Besides, the inhibition entry in assay [8] is “inactive”. The Selectivity ratio (in the assay listed under Homo sapiens [9]; in the assay filed under Homo sapiens [10]; in the assay filed under Homo sapiens [11]; in the assay filed under Homo sapiens [12]; in the assay filed under Homo sapiens [13]; in [14]) was > 63 throughout. In assay [15], the Selectivity ratio is > 63.
With `O=c1c2ccccc2nc(-c2cccc(OS(=O)(=O)O)c2)n1CCCCCn1c(-c2cccc(OS(=O)(=O)O)c2)nc2ccccc2c1=O`, the IC50 at Coagulation factor XI [1] was found to be 89 µM. The inhibition against Coagulation factor XI [2] was 96%. Also, the inhibition result (in assay [3]; in [4]; in assay [5]; in assay [6]; in assay [7]; in the assay filed under Bos taurus) was “inactive” in each case. The inhibition result in assay [8] is “inactive”. Further, the Selectivity ratio (in the assay filed under Homo sapiens [9]; in the assay listed under Homo sapiens [10]; in the assay listed under Homo sapiens [11]; in the assay filed under Homo sapiens [12]; in the assay filed under Homo sapiens [13]; in [14]) was > 63 throughout. Moreover, the Selectivity ratio in [15] is > 63.
For the molecule `O=c1c2ccccc2nc(-c2ccc(OS(=O)(=O)O)cc2)n1CCCCCCCn1c(-c2ccc(OS(=O)(=O)O)cc2)nc2ccccc2c1=O`, at Coagulation factor XI [1], the midpoint of inhibition, the IC50, lay at 23 µM. The inhibition against Coagulation factor XI [2] was found to be 96%. For the same molecule, the inhibition result (in [3]; in assay [4]; in assay [5]; in [6]; in assay [7]; in the assay listed under Bos taurus) was “inactive” throughout. The inhibition entry in [8] is “inactive”. Moreover, the Selectivity ratio (in the assay listed under Homo sapiens [9]; in the assay filed under Homo sapiens [10]; in the assay filed under Homo sapiens [11]; in the assay filed under Homo sapiens [12]; in the assay filed under Homo sapiens [13]; in [14]) was > 63 each time. Further, in [15], the Selectivity ratio was > 63.
Molecule `O=c1c2ccccc2nc(-c2cccc(OS(=O)(=O)O)c2)n1Cc1cccc(Cn2c(-c3cccc(OS(=O)(=O)O)c3)nc3ccccc3c2=O)c1` yielded a half-maximal inhibitory concentration (IC50) on Coagulation factor XI [1] of 60 µM. In addition, the inhibition against Coagulation factor XI [2] was 92%. In addition, the inhibition entry (in assay [3]; in assay [4]; in assay [5]; in assay [6]; in assay [7]; in the assay listed under Bos taurus) was “inactive” throughout. The inhibition result in assay [8] was “inactive”. Besides, the Selectivity ratio (in the assay listed under Homo sapiens [9]; in the assay filed under Homo sapiens [10]; in the assay filed under Homo sapiens [11]; in the assay listed under Homo sapiens [12]; in the assay listed under Homo sapiens [13]; in assay [14]) was > 63 throughout. Besides, the Selectivity ratio in assay [15] is > 63.
Regarding `O=c1c2ccccc2nc(-c2cccc(OS(=O)(=O)O)c2)n1CCCCCCn1c(-c2cccc(OS(=O)(=O)O)c2)nc2ccccc2c1=O`, half-maximal inhibition on Coagulation factor XI [1] (IC50) required 53 µM. In addition, on Coagulation factor XI [2], the inhibition was found to be 96%. In addition, the inhibition entry (in [3]; in [4]; in assay [5]; in [6]; in assay [7]; in the assay filed under Bos taurus) was “inactive” in each case. The inhibition result in assay [8] was “inactive”. The Selectivity ratio (in the assay filed under Homo sapiens [9]; in the assay listed under Homo sapiens [10]; in the assay filed under Homo sapiens [11]; in the assay filed under Homo sapiens [12]; in the assay filed under Homo sapiens [13]; in assay [14]) was > 63 in each case. In addition, the Selectivity ratio in [15] was > 63.
With `O=c1c2ccccc2nc(-c2ccc(OS(=O)(=O)O)cc2)n1CCCCCCCCn1c(-c2ccc(OS(=O)(=O)O)cc2)nc2ccccc2c1=O`, at Coagulation factor XI [1], the concentration for half-maximal inhibition (IC50) came to 20 µM. In addition, the inhibition on Coagulation factor XI [2] was 81%. For the same molecule, the inhibition result (in assay [3]; in assay [4]; in assay [5]; in [6]; in [7]; in the assay filed under Bos taurus) was “inactive” each time. Also, in assay [8], the inhibition entry was “inactive”. In addition, the Selectivity ratio (in the assay listed under Homo sapiens [9]; in the assay listed under Homo sapiens [10]; in the assay listed under Homo sapiens [11]; in the assay listed under Homo sapiens [12]; in the assay filed under Homo sapiens [13]; in assay [14]) was > 63 in each case. In addition, the Selectivity ratio in assay [15] was > 63.
`O=c1c2ccccc2nc(-c2ccc(OS(=O)(=O)O)cc2)n1CCCCCCCn1cc(Cn2c(-c3ccc(OS(=O)(=O)O)cc3)nc3ccccc3c2=O)nn1`: the IC50 against Coagulation factor XI [1] worked out at 51 µM. Also, the inhibition against Coagulation factor XI [2] is 103%. For the same molecule, the inhibition result (in assay [3]; in assay [4]; in assay [5]; in assay [6]; in assay [7]; in the assay listed under Bos taurus) was “inactive” in each case. In assay [8], the inhibition entry is “inactive”. Moreover, the Selectivity ratio (in the assay filed under Homo sapiens [9]; in the assay listed under Homo sapiens [10]; in the assay listed under Homo sapiens [11]; in the assay listed under Homo sapiens [12]; in the assay listed under Homo sapiens [13]; in [14]) was > 63 in each case. In assay [15], the Selectivity ratio is > 63.
Take `O=c1c2ccccc2nc(-c2ccc(OS(=O)(=O)O)cc2)n1CCCCCCCCCn1cc(Cn2c(-c3ccc(OS(=O)(=O)O)cc3)nc3ccccc3c2=O)nn1`: the midpoint of inhibition on Coagulation factor XI [1], the IC50, lay at 34 µM. Further, the inhibition on Coagulation factor XI [2] is 100%. The inhibition result (in [3]; in [4]; in assay [5]; in assay [6]; in assay [7]; in the assay filed under Bos taurus) was “inactive” in each case. In assay [8], the inhibition entry is “inactive”. In addition, the Selectivity ratio (in the assay listed under Homo sapiens [9]; in the assay filed under Homo sapiens [10]; in the assay listed under Homo sapiens [11]; in the assay filed under Homo sapiens [12]; in the assay listed under Homo sapiens [13]; in assay [14]) was > 63 throughout. For the same molecule, the Selectivity ratio in assay [15] was > 63.
